Measured values as given in paper PMC4570851 (Bioorganic & medicinal chemistry letters, 2012).
Where no end group is shown, it is not given here. [ ]: non-standard residue; d: D form.

Target: T1, sPLA2-IIA-integrin αvβ3 interaction (Homo sapiens, UniProt P14555)
T1 sequence (P14555 21-144): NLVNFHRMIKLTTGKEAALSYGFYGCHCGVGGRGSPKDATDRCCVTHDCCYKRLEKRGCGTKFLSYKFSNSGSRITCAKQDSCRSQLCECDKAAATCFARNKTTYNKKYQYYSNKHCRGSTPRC
Assay: cell adhesion inhibition assay: αvβ3-K562 cells on immobilized sPLA2-IIA
Assay type: cell-based
Conditions: for inhibition of the sPLA2-IIA-integrin interaction (in words): αvβ3-K562 cell adhesion to immobilized sPLA2-IIA; for Max. Inhibition / IC50: αvβ3-K562 cells, immobilized sPLA2-IIA, means ± S.E. (n=3); for Max. Inhibition: adhesion without inhibitors as 100%, adhesion to BSA only as 0%; for IC50: compounds 10 to 500 μM, 30 min, cells 1 h at 37 °C
Summary of the method: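 Wells coated with sPLA2-IIA and blocked with BSA, then preincubated 30 min with test compound (10 to 500 μM). K562 erythroleukemia cells transfected to overexpress integrin αvβ3 were added for 1 h at 37 °C. Bound cells were quantified by phosphatase assay. IC50 and maximum inhibition came from dose-response data, with no-inhibitor adhesion as 100% and BSA-only as 0%. n=3.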

Compound	inhibition of the sPLA2-IIA-integrin interaction (in words)	IC50 [µM]	Max. Inhibition
Cc1nc(NC(=O)c2ccccc2)sc1-c1cc(C(=O)O)[nH]n1 [Cmpd8-1, R-OH]	not inhibitory	–	N/A (N/A, “not active’ (<30% inhibition))
Cc1nc(NC(=O)c2ccccc2)sc1-c1cc(C(=O)N[C@@H](C)C(=O)O)[nH]n1 [Cmpd8-2, R-Ala]	–	–	N/A (N/A, “not active’ (<30% inhibition))
Ala-Trp-Asp*-Ile [Cmpd8-5]	not inhibitory	–	N/A (N/A, “not active’ (<30% inhibition))

More lines, main results first:

inhibition of the sPLA2-IIA-integrin interaction (in words)	IC50 [µM]	Compound	Max. Inhibition
active	–	Cc1nc(NC(=O)c2ccccc2)sc1-c1cc(C(=O)NCC(=O)O)[nH]n1 [Cmpd21-1, R-Gly]	–
not inhibitory	–	Gly-Arg*-Gly-Asp*-Asp*-Asp* [Cmpd21-6]	N/A (N/A, “not active’ (<30% inhibition))
–	20 ± 1.3	R-Ala-Trp-Asp*-Ile (AW[dD]I-NH2; not fully specified (N-terminus)) [Cmpd8]	–
–	155 ± 3.8	R-Gly-Arg*-Gly-Asp* (G[dR]G[dD]-NH2; not fully specified (N-terminus)) [Cmpd21-4]	–
–	71 ± 18	R-Gly-Arg*-Gly-Asp*-Asp*-Asp* (G[dR]G[dD][dD][dD]-NH2; not fully specified (N-terminus)) [Cmpd21]	–
